Experimental data reported in ChEMBL document CHEMBL2417529, “An expedient, ionic liquid mediated multi-component synthesis of novel piperidone grafted cholinesterase enzymes inhibitors and their molecular modeling study” (Eur J Med Chem, 2013).

How the values were obtained:
[1] = Selectivity ratio of IC50 for electric eel AChE to IC50 for horse serum BChE
Outline: (§1)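 Ratio of IC50s from Ellman microplate assays in 0.1 M sodium phosphate pH 8 with 1% final DMSO. AChE (Electrophorus electricus) used acetylthiocholine iodide; BChE (equine serum) used S-butyrylthiocholine chloride, each 14 mM stock. Enzyme and sample preincubated 15 min at 25 °C, then DTNB and substrate added. A412 read at 30 min in triplicate; IC50 from five concentrations.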

[2] = Selectivity ratio of IC50 for horse serum BChE to IC50 for electric eel AChE; outline: as §1
Cholinesterase = Cholinesterase (Equus caballus, UniProt P81908); experiment: Inhibition of horse serum BChE using S-butyrylthiocholine chloride as substrate preincubated for 15 mins followed by substrate addition measured after 30 mins by Ellman's microplate assay
Chain of Cholinesterase (P81908 whole entry): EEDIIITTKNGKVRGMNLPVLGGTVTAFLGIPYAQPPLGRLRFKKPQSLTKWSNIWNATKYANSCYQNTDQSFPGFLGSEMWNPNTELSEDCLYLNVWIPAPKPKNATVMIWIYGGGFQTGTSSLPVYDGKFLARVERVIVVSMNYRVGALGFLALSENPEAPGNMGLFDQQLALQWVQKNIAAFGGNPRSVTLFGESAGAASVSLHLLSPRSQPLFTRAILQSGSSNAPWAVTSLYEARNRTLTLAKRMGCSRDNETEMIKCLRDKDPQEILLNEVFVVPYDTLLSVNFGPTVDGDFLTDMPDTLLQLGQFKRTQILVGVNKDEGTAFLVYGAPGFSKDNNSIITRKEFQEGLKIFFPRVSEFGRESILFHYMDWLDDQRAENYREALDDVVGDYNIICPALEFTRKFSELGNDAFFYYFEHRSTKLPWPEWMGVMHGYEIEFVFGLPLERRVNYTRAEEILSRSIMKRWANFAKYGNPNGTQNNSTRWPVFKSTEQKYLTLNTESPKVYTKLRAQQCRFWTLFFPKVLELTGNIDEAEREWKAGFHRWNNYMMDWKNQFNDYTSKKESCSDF
Outline: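 Equine serum BChE preincubated with test samples in 0.1 M sodium phosphate buffer pH 8 for 15 min at 25 °C. DTNB added, then S-butyrylthiocholine chloride (14 mM stock). Colored product read at 412 nm 30 min after reaction start. Final DMSO 1%; triplicates; blank-corrected absorbance; % inhibition versus control; IC50 from five concentrations.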

Acetylcholinesterase = Acetylcholinesterase (Electrophorus electricus, UniProt O42275); experiment: Inhibition of electric eel AChE using acetylthiocholine iodide as substrate preincubated for 15 mins followed by substrate addition measured after 30 mins by Ellman's microplate assay
Chain of Acetylcholinesterase (O42275 whole entry): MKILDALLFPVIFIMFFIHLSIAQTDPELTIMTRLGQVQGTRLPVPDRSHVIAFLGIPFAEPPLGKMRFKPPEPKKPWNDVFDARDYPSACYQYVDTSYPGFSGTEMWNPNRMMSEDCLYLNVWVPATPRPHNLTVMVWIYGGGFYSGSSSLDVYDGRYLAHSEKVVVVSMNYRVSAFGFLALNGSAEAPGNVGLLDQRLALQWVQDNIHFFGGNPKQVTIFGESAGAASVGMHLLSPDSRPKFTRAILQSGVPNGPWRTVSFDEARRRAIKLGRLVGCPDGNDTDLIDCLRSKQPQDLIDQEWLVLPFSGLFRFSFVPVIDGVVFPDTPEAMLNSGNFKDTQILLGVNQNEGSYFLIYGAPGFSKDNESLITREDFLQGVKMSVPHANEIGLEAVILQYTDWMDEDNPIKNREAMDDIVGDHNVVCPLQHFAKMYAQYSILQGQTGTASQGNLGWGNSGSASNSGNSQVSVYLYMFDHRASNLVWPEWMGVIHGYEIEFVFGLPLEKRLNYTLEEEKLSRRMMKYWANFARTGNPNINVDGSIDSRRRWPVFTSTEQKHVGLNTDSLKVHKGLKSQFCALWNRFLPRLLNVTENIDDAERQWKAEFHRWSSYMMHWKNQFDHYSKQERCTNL

Row | Structure (SMILES) | Ratio IC50 [1] | Ratio IC50 [2] | IC50 (Cholinesterase) [µM] | IC50 (Acetylcholinesterase) [µM]
1 | CCN1CC2=C(NC(=S)NC2c2ccccc2)/C(=C/c2ccccc2)C1 (stereo unspecified) | 0.22 | 4.56 | 4.2 | 0.92
2 | CCN1CC2=C(NC(=S)NC2c2ccccc2F)/C(=C/c2ccccc2F)C1 (stereo unspecified) | 1.24 | 0.81 | 4.48 | 5.54
3 | CCN1CC2=C(NC(=S)NC2c2ccc(Cl)cc2)/C(=C/c2ccc(Cl)cc2)C1 (stereo unspecified) | 0.22 | 4.56 | 5.88 | 1.29
4 | Cc1ccccc1/C=C1\CN(CCN2CCOCC2)CC2=C1NC(=S)NC2c1ccccc1C (stereo unspecified) | 4.31 | 0.23 | 1.89 | 8.15
5 | Fc1ccc(/C=C2\CN(CCN3CCOCC3)CC3=C2NC(=S)NC3c2ccc(F)cc2)cc1 (stereo unspecified) | 1.97 | 0.51 | 3.41 | 6.72
6 | S=C1NC2=C(CN(CCN3CCOCC3)C/C2=C\c2ccc(Cl)cc2Cl)C(c2ccc(Cl)cc2Cl)N1 (stereo unspecified) | 1.47 | 0.68 | 5.87 | 8.67
7 | CCN1CC2=C(NC(=S)NC2c2ccccc2OC)/C(=C/c2ccccc2OC)C1 (stereo unspecified) | 0.61 | 1.65 | 8.13 | 4.92
8 | CCN1CC2=C(NC(=S)NC2c2ccc(C)cc2)/C(=C/c2ccc(C)cc2)C1 (stereo unspecified) | 1.06 | 0.94 | 4.73 | 5.02
9 | COc1ccccc1/C=C1\CN(CCN2CCOCC2)CC2=C1NC(=S)NC2c1ccccc1OC (stereo unspecified) | 1.42 | 0.71 | 5.93 | 8.39
10 | CCN1CC2=C(NC(=S)NC2c2ccc(F)cc2)/C(=C/c2ccc(F)cc2)C1 (stereo unspecified) | 0.36 | 2.76 | 5.98 | 2.07
11 | S=C1NC2=C(CN(CCN3CCOCC3)C/C2=C\c2ccccc2)C(c2ccccc2)N1 (stereo unspecified) | 1.39 | 0.72 | 3.23 | 4.49
12 | CCN1CC2=C(NC(=S)NC2c2ccccc2C)/C(=C/c2ccccc2C)C1 (stereo unspecified) | 1.57 | 0.64 | 3.93 | 6.17
13 | CCN1CC2=C(NC(=S)NC2c2ccc(Cl)cc2Cl)/C(=C/c2ccc(Cl)cc2Cl)C1 (stereo unspecified) | 2.42 | 0.41 | 3.61 | 8.75
14 | CCN1CC2=C(NC(=S)NC2c2ccccc2Cl)/C(=C/c2ccccc2Cl)C1 (stereo unspecified) | 2.3 | 0.43 | 3.57 | 8.22
15 | S=C1NC2=C(CN(CCN3CCOCC3)C/C2=C\c2ccc(Cl)cc2)C(c2ccc(Cl)cc2)N1 (stereo unspecified) | 1.28 | 0.78 | 4.28 | 5.49
16 | CCN1CC2=C(NC(=S)NC2c2cccc([N+](=O)[O-])c2)/C(=C/c2cccc([N+](=O)[O-])c2)C1 (stereo unspecified) | 1.54 | 0.65 | 5.11 | 7.88
17 | S=C1NC2=C(CN(CCN3CCOCC3)C/C2=C\c2ccccc2Cl)C(c2ccccc2Cl)N1 (stereo unspecified) | 2.77 | 0.36 | 2.44 | 6.75
18 | Cc1ccc(/C=C2\CN(CCN3CCOCC3)CC3=C2NC(=S)NC3c2ccc(C)cc2)cc1 (stereo unspecified) | 2 | 0.5 | 3.58 | 7.16
19 | Fc1ccccc1/C=C1\CN(CCN2CCOCC2)CC2=C1NC(=S)NC2c1ccccc1F (stereo unspecified) | 3.14 | 0.32 | 2.97 | 9.32
